These results are taken from publication PMC4547606 (Bioorganic & medicinal chemistry, 2015).

In general, inhibition refers to the relative decrease from the control value, in per cent.

Assay [1] deals with human CB2 receptor (Homo sapiens, UniProt P34972). In words: CB2 calcium mobilization assay, antagonist screen at 10 μM. In kind it is cell-based. Particulars: read-out: CB2 % Inhibition of CP55,940, compound at 10 μM; percent inhibition of CP55,940 EC80 (100 nM); mean ± SEM, at least two independent experiments in duplicate. In general terms: Calcium assays in cells follow changes in intracellular calcium, usually with a dye or a luminescent sensor.
Sequence of human CB2 receptor (P34972 whole entry): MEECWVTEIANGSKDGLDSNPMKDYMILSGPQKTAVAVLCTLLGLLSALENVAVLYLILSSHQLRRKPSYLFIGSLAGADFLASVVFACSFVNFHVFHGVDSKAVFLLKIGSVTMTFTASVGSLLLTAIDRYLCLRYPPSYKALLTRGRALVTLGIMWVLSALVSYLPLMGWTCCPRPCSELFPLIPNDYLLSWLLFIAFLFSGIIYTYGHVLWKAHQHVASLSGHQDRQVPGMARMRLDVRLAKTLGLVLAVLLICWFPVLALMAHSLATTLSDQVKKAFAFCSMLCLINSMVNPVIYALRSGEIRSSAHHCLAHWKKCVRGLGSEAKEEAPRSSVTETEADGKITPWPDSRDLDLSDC

Assay [2] has as its target T1, human CB1 receptor (Homo sapiens, UniProt P21554). In words: CB1 calcium mobilization assay, modulation experiments. The note with it: Figure 2. In kind it is cell-based. The method, boiled down: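 CHO-RD-HGA16 cells stably expressing human CB1, plated the day before and kept overnight at 37°C, 5% CO2. Loaded with Calcium 5 dye for 45 min at 37°C in HBSS, 20 mM HEPES, 2.5 mM probenecid, pH 7.4. Pre-treated 15 min at 37°C with one test compound concentration, then serial CP55,940 dilutions added at 10 s. Fluorescence read every 1 s for 90 s.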

Assay [3] has as its system mice. Particulars: cited from earlier work.
The subject of assay [4] is rats. The note with it: cited from earlier work.
The subject of assay [5] is rats. The note with it: cited from earlier work. The source holds these as a separate data set.
The test system of assay [6] is over forty GPCRs. Particulars: including GPCRs commonly involved in drug addictions; cited from earlier work.
Assay [7] addresses T1, human CB1 receptor. In words: CB1 calcium mobilization assay, antagonist. In kind it is cell-based. The note with it: ratio of CB1 IC50 values. The procedure, abridged: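 CHO-RD-HGA16 cells stably expressing human CB1 were plated overnight (37°C, 5% CO2), then Calcium 5 dye-loaded for 45 min at 37°C in HBSS/20 mM HEPES/2.5 mM probenecid, pH 7.4. Test compound dilutions were pre-incubated 15 min at 37°C. CP55,940 at EC80 was added at 10 s, and fluorescence was read every 1 s for 90 s. IC50 came from three-parameter logistic fits; at least three independent experiments in duplicate.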

“And” between values parts separate entries of the source, which are not always exact repeats. Equal entries are not always repeated.

T1 sequence (P21554 whole entry): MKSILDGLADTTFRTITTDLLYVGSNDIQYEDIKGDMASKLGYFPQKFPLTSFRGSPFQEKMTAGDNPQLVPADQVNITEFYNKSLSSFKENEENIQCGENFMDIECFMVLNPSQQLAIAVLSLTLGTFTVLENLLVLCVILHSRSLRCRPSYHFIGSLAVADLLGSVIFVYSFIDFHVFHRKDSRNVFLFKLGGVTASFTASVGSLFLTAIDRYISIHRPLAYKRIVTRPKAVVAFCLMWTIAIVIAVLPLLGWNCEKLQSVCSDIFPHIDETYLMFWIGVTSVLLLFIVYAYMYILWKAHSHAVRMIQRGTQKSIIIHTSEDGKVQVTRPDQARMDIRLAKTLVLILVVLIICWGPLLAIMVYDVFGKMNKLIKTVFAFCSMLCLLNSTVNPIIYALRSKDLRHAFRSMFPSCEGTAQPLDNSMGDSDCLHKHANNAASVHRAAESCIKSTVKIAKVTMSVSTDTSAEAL

With `CCc1c(C(=O)NCCc2ccc(N(CC)CC)cc2)[nH]c2ccc(F)cc12` [Compound 42, 5-Fluoro-N-{2-[4-(diethylamino)phenyl]ethyl}-3-ethyl-1H-indole-2-carboxamide], the inhibition at 10 µM in assay [1] was -25.7 ± 10.7%.

With `CCCCCCNc1ccc(CCNC(=O)c2[nH]c3ccc(Cl)cc3c2CC)cc1` [Compound 19, 5-Chloro-N-{2-[4-(hexylamino)phenyl]ethyl}-3-ethyl-1H-indole-2-carboxamide], in assay [1], the inhibition at 10 µM was -35 ± 4.6%.

In the case of `CCc1c(C(=O)NCCc2ccc(OC)cc2)[nH]c2ccc(Cl)cc12` [Compound 26, 5-Chloro-N-[2-(4-methoxyphenyl)ethyl]-3-ethyl-1H-indole-2-carboxamide], in assay [1], the inhibition at 10 µM is -11.2 ± 19.6%.

Turning to `CCc1c(C(=O)NCCc2ccc(N3CCCCC3)cc2)[nH]c2ccc(Cl)cc12` [Compound 1, Org27569], the inhibition at 10 µM in assay [1] is -16.4 ± 1.8%. Moreover, the “Effect on Emax of agonist CP55,940” value in assay [2] is given as “dose-dependently decreased the Emax”. In assay [3], the “Anorectic effect, mechanism” value is on record as “anorectic effect through non-CB1 specific mechanisms” and the “Effect on CB1 agonist-induced effects (antinociception, catalepsy, hypothermia)” value is on record as “did not enhance or block”. Also, in assay [4], the “Effect in catalepsy and antinociception” value is “negative results”; the “Effect on hypothermic effects of CB1 receptor agonists CP55940 and anandamide” value is listed as “attenuated the hypothermic effects”. Further, the “Cue- and drug-induced reinstatement of cocaine- and methamphetamine-seeking behavior” value in assay [5] is “dose-related attenuation”. The “Pharmacological selectivity against over forty GPCRs” value in assay [6] was “high pharmacological selectivity”.

Take `CCN(CC)c1ccc(CCNC(=O)c2cc3cc(Cl)ccc3[nH]2)cc1` [Compound 45, 5-Chloro-N-{2-[4-(diethylamino)phenyl]ethyl}-1H-indole-2-carboxamide]: in assay [7], the “fold more potent than compound 1 (CB1 IC50)” value is on record as roughly 10 fold; the “fold more potent than compound 3 (CB1 IC50)” value was ~ 2.5 fold and 2.5 fold; the “fold more potent than compound 17 (CB1 IC50)” value stood at 6 fold. Besides, in assay [2], the “Effect on Emax of agonist CP55,940” value is listed as “dose-dependently decreased the Emax”.

`CCc1c(C(=O)N2CCN(c3ccc(Cl)cc3)CC2)[nH]c2ccc(Cl)cc12` [Compound 37, 5-Chloro-2-[4-(4-chlorophenyl)piperazine-1-carbonyl]-3-ethyl-1H-indole]: the inhibition at 10 µM in assay [1] is -31.1 ± 18.8%.

For `CCc1c(C(=O)NCCc2ccc(N(C)C)cc2)[nH]c2ccc(F)cc12` [Compound 3, Org27759, reference compound], the inhibition at 10 µM in assay [1] was -20.4 ± 2.4%. The “Effect on Emax of agonist CP55,940” value in assay [2] was “dose-dependently decreased the Emax”.

`CCc1c(C(=O)NCCc2ccc(N(C)C)cc2)[nH]c2ccc(Cl)cc12` [Compound 16, 5-Chloro-N-{2-[4-(dimethylamino)phenyl]ethyl}-3-ethyl-1H-indole-2-carboxamide]: the inhibition at 10 µM in assay [1] is -12.7 ± 2.8%.

Turning to `CCN(CC)c1ccc(CCNC(=O)c2[nH]c3ccc(F)cc3c2C)cc1` [Compound 43, 5-Fluoro-N-{2-[4-(diethylamino)phenyl]ethyl}-3-methyl-1H-indole-2-carboxamide], the inhibition at 10 µM in assay [1] is -21.8 ± 6.5%.

Regarding `CCc1c(C(=O)NCCc2ccc(N(CC)CC)cc2)[nH]c2ccc(Cl)cc12` [Compound 17, 5-Chloro-N-{2-[4-(diethylamino)phenyl]ethyl}-3-ethyl-1H-indole-2-carboxamide], the “fold more potent than compound 1 (CB1 IC50)” value in assay [7] is recorded as 2 fold.

Consider `CCc1c(C(=O)NCCc2ccc(N3CCCCC3)cc2)[nH]c2ccc(F)cc12` [Compound 46, 5-Fluoro-3-ethyl-N-{2-[4-(piperidin-1-yl)phenyl]ethyl}-1H-indole-2-carboxamide], for which the inhibition at 10 µM in assay [1] was -33.1 ± 16.3%.

For the compound `CCc1c(C(=O)Nc2cccc(-c3cccc(N(C)C)n3)c2)[nH]c2ccc(Cl)cc12` [Compound 35, 5-Chloro-N-{3-[6-(dimethylamino)pyridin-2-yl]phenyl}-3-ethyl-1H-indole-2-carboxamide], the inhibition at 10 µM in assay [1] was -19.2 ± 11.5%.

As for `CCCN(CCC)c1ccc(CCNC(=O)c2[nH]c3ccc(Cl)cc3c2CC)cc1` [Compound 18, 5-Chloro-N-{2-[4-(dipropylamino)phenyl]ethyl}-3-ethyl-1H-indole-2-carboxamide], in assay [1], the inhibition at 10 µM is -37.4 ± 6.8%.

For the compound `CCc1c(C(=O)NCCc2ccc(C(C)(C)C)cc2)[nH]c2ccc(Cl)cc12` [Compound 27, 5-Chloro-N-[2-(4-tert-butylphenyl)ethyl]-3-ethyl-1H-indole-2-carboxamide], the inhibition at 10 µM in assay [1] is -18 ± 35.4%.

Regarding `CCN(CC)c1ccc(CCNC(=O)c2cc3cc(F)ccc3[nH]2)cc1` [Compound 44, 5-Fluoro-N-{2-[4-(diethylamino)phenyl]ethyl}-1H-indole-2-carboxamide], the inhibition at 10 µM in assay [1] was -23.8 ± 5.2%.

With `CCc1c(C(=O)N2CCN(c3ccccc3)CC2)[nH]c2ccc(Cl)cc12` [Compound 36, 5-Chloro-3-ethyl-2-(4-phenylpiperazine-1-carbonyl)-1H-indole], the inhibition at 10 µM in assay [1] was -28 ± 25.9%.
